Laboratory results: ChEMBL document CHEMBL2034910, “Synthesis, biological evaluation and 3D-QSAR studies of novel 4,5-dihydro-1H-pyrazole niacinamide derivatives as BRAF inhibitors” (Bioorg Med Chem, 2012)

Legend:
[1] = Inhibition of mouse full length GST-tagged BRAF V600E mutant-mediated Mek1 phosphorylation preincubated for 1 hr prior to substrate addition measured after 25 mins by PAGE analysis
[2] = Antiproliferative activity against human WM266.4 cells after 24 hrs by MTT assay; format: functional; conditions: WM 266-4, 24 h
In short: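 WM266.5 (so in the source) melanoma cells in DMEM/10% FBS, 37 °C, 5% CO2; seeded 1000 cells/well and left 24 h to reattach. DMSO stocks (20 mM) serially diluted in medium to final 100 µM–0.005 µM. Exposure 24 h at 37 °C. Viability by MTT reduction, absorbance at 590 nm; GI50 calculated.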

[3] = Acute oral toxicity in po dosed rat after 14 days; format: organism-based; conditions: in vivo
In short: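 Single 5000 mg/kg dose given by oral gavage to ten healthy rats. Mortality, gross toxicity signs and behavioural changes were checked at least once daily for 14 days. Body weights were taken before dosing and on days 7 and 14.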

IC50 [1] [µM] | pIC50 [1] | Compound | GI50 [2] [µM] | LD50 at 336 h [3] [mg/kg]
8.67 | 5.062 | O=C(c1cccnc1Cl)N1N=C(c2ccc(Cl)cc2)CC1c1ccc(Br)cc1 (stereo not drawn) | 7.45 | –
6.49 | 5.188 | COc1ccc(C2=NN(C(=O)c3cccnc3Cl)C(c3ccc(OCc4ccccc4)cc3)C2)cc1 (stereo not drawn) | 9.15 | –
2.12 | 5.672 | O=C(c1cccnc1Cl)N1N=C(c2ccc(Cl)cc2)CC1c1ccc(Cl)cc1 (stereo not drawn) | 3.58 | –
7.77 | 5.11 | Cc1ccc(C(=O)N2N=C(c3ccc(Cl)cc3)CC2c2ccc(Cl)cc2)c(Cl)n1 (stereo not drawn) | 8.87 | –
7.82 | 5.107 | O=C(c1cncc(Br)c1)N1N=C(c2ccc(Cl)cc2)CC1c1ccc(Br)cc1 (stereo not drawn) | 8.01 | –
6.78 | 5.369 | COc1ccc(C2=NN(C(=O)c3ccc(Cl)nc3)C(c3ccc(OCc4ccccc4)cc3)C2)cc1 (stereo not drawn) | 10.6 | –
7.61 | 5.119 | O=C(c1cncc(Br)c1)N1N=C(c2ccc(Cl)cc2)CC1c1ccc(OCc2ccccc2)cc1 (stereo not drawn) | 8.13 | –
7.56 | 5.121 | COc1ccc(C2=NN(C(=O)c3ccc(Cl)nc3)C(c3ccc(OC)cc3)C2)cc1 (stereo not drawn) | 6.45 | –
4.27 | 5.272 | COc1ccc(C2=NN(C(=O)c3cncc(Br)c3)C(c3ccc(OCc4ccccc4)cc3)C2)cc1 (stereo not drawn) | 6.24 | –
7.05 | 5.152 | Cc1ccc(C(=O)N2N=C(c3ccc(Cl)cc3)CC2c2ccc(Br)cc2)cn1 (stereo not drawn) | 7.65 | –
12.9 | 4.89 | Cc1ccc(C(=O)N2N=C(c3ccc(Cl)cc3)CC2c2ccc(OCc3ccccc3)cc2)c(Cl)n1 (stereo not drawn) | 11.4 | –
7.02 | 5.154 | Cc1ccc(C(=O)N2N=C(c3ccc(Cl)cc3)CC2c2ccc(OCc3ccccc3)cc2)cn1 (stereo not drawn) | 9.2 | –
4.58 | 5.339 | COc1ccc(C2=NN(C(=O)c3cncc(Br)c3)C(c3ccc(OC)cc3)C2)cc1 (stereo not drawn) | 7.56 | –
5.14 | 5.289 | COc1ccc(C2=NN(C(=O)c3ccc(C)nc3Cl)C(c3ccc(OC)cc3)C2)cc1 (stereo not drawn) | 5.74 | –
3.42 | 5.466 | COc1ccc(C2=NN(C(=O)c3ccc(C)nc3)C(c3ccc(OC)cc3)C2)cc1 (stereo not drawn) | 4.93 | –
3.58 | 5.446 | Cc1ccc(C(=O)N2N=C(c3ccc(Cl)cc3)CC2c2ccc(Cl)cc2)cn1 (stereo not drawn) | 3.79 | –
3.01 | 5.521 | COc1ccc(C2=NN(C(=O)c3ccc(C)nc3Cl)C(c3ccc(OCc4ccccc4)cc3)C2)cc1 (stereo not drawn) | 10.5 | –
0.51 | 6.292 | COc1ccc(C2=NN(C(=O)c3ccc(Cl)nc3)C(c3ccc(Cl)cc3)C2)cc1 (stereo not drawn) | 1.45 | –

IC50 [1] [µM] | pIC50 [1] | Compound | GI50 [2] [µM] | LD50 at 336 h [3] [mg/kg]
0.58 | 6.237 | COc1ccc(C2=NN(C(=O)c3ccc(C)nc3Cl)C(c3ccc(Cl)cc3)C2)cc1 (stereo not drawn) | 1.44 | –
7.16 | 5.145 | O=C(c1ccc(Cl)nc1)N1N=C(c2ccc(Cl)cc2)CC1c1ccc(Cl)cc1 (stereo not drawn) | 9.89 | –
4.42 | 5.355 | O=C(c1cccnc1Cl)N1N=C(c2ccc(Cl)cc2)CC1c1ccc(OCc2ccccc2)cc1 (stereo not drawn) | 7.71 | –
4.23 | 5.373 | COc1ccc(C2=NN(C(=O)c3ccc(C)nc3)C(c3ccc(Br)cc3)C2)cc1 (stereo not drawn) | 4.28 | –
1.63 | 5.788 | COc1ccc(C2=NN(C(=O)c3ccc(C)nc3)C(c3ccc(OCc4ccccc4)cc3)C2)cc1 (stereo not drawn) | 7.95 | –
4.77 | 5.321 | O=C(c1cncc(Br)c1)N1N=C(c2ccc(Cl)cc2)CC1c1ccc(Cl)cc1 (stereo not drawn) | 6.09 | –
7.34 | 5.134 | O=C(c1ccc(Cl)nc1)N1N=C(c2ccc(Cl)cc2)CC1c1ccc(Br)cc1 (stereo not drawn) | 9.87 | –
5.57 | 5.254 | COc1ccc(C2=NN(C(=O)c3cccnc3Cl)C(c3ccc(Br)cc3)C2)cc1 (stereo not drawn) | 3.05 | –
0.47 | 6.328 | COc1ccc(C2=NN(C(=O)c3cccnc3Cl)C(c3ccc(Cl)cc3)C2)cc1 (stereo not drawn) | 0.78 | –
3.51 | 5.455 | COc1ccc(C2=NN(C(=O)c3cncc(Br)c3)C(c3ccc(Br)cc3)C2)cc1 (stereo not drawn) | 5.63 | –
7.35 | 5.134 | Cc1ccc(C(=O)N2N=C(c3ccc(Cl)cc3)CC2c2ccc(Br)cc2)c(Cl)n1 (stereo not drawn) | 10.8 | –
6.14 | 5.212 | COc1ccc(C2=NN(C(=O)c3cccnc3Cl)C(c3ccc(OC)cc3)C2)cc1 (stereo not drawn) | 4.35 | –
0.38 | 6.42 | COc1ccc(C2=NN(C(=O)c3cncc(Br)c3)C(c3ccc(Cl)cc3)C2)cc1 (stereo not drawn) | 1.29 | –
0.06 | – | CNC(=O)c1cc(Oc2ccc(NC(=O)Nc3ccc(Cl)c(C(F)(F)F)c3)cc2)ccn1 [SORAFENIB] | 8.12 | –
6.89 | 5.162 | COc1ccc(C2=NN(C(=O)c3ccc(Cl)nc3)C(c3ccc(Br)cc3)C2)cc1 (stereo not drawn) | 7.13 | –
16.4 | 4.784 | O=C(c1ccc(Cl)nc1)N1N=C(c2ccc(Cl)cc2)CC1c1ccc(OCc2ccccc2)cc1 (stereo not drawn) | 13.2 | –
6.76 | 5.17 | COc1ccc(C2=NN(C(=O)c3ccc(C)nc3Cl)C(c3ccc(Br)cc3)C2)cc1 (stereo not drawn) | 8.47 | –

Compound | IC50 [1] [µM] | pIC50 [1] | GI50 [2] [µM] | LD50 at 336 h [3] [mg/kg]
COc1ccc(C2=NN(C(=O)c3ccc(C)nc3)C(c3ccc(Cl)cc3)C2)cc1 (stereo not drawn) | 0.2 | 6.796 | 0.89 | > 5000
